Test results reported in PubChem BioAssay.
Inconclusive results are not listed.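 The calls were made as follows, unless noted: active = viability at or below 27.92% in each of two runs, the all-compound median minus 4 SD; inconclusive = no clear call, values can overlap the other calls; inactive = the rest.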

Tests used:
[1] = OD615 S. cerevisiae growth inhibition, permissive medium, pilot counter-assay, permissive growth control for S. cerevisiae lifespan shortening project (AID 705;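 active = growth inhibition above 25% in both replicates, a cutoff set 3 SD above the mean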); details: OD615, 24 h, at 10 µM, hits give high values
Summary of the method: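 System: Engineered DeaD yeast | Buffer or medium: SC raffinose/galactose permissive medium | Incubation: Cells pre-grown 4 h, then 24 h compound exposure, 30 °C humidified | Measured by: Absorbance (optical density) at 615 nm | Read-out: Reduction in yeast growth (OD615)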

[2] = Restrictive medium S. cerevisiae growth inhibition, OD615, pilot screen of yeast lifespan reduction project, restrictive growth control (AID 706;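 active = growth inhibition above a set limit, 3 SD over mean compound inhibition, in both replicates, cut at about 43% in these data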;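 also: modified DeaD lifespan yeast strain shifted to restrictive glucose medium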); details: OD615, 48 h, at 10 µM, hits give high values
Summary of the method: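 Material: modified S. cerevisiae; Medium: glucose-based CSMM-D restrictive medium; Compound dosing: one concentration, 10 µM final, 0.25% DMSO; Incubation: 48 h compound exposure at 30 °C; Measured by: OD615.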

[3] = viability gain of MRP-1-high H69AR cells under doxorubicin, pilot screen, MRP-1 activator project, CellTiter-Glo, duplicate (AID 807;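 active = viability increase at or above a cutoff of the median across tested compounds plus 3 SD, cut at about 8.5% in these data, passing the limit was not always enough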;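 also: compound pretreatment 18-22 h then 72 h combined with doxorubicin; 0% = doxorubicin alone and 100% = vehicle without doxorubicin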); details: H69AR viability with doxorubicin, CellTiter-Glo luminescence; at 10 µM; hits give high values
[4] = growth suppression of beta-catenin knockout HCT116, pilot screen, human colon tumor cells (AID 823;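 active = cell viability at or below a set limit in both duplicate runs, the limit being the all-compound median minus 4 SD, cut at about 23% in these data, passing the limit was not always enough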;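 also: 0% = wells killed by 20 µM Hyamine and 100% = untreated DMSO cell wells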); details: CellTiter-Glo, 60 h, at 10 µM, hits give low values
[5] = growth suppression of PTEN-deleted HCT116, pilot screen, cell-based, HCT116 clonal line, CellTiter-Glo (AID 824); details: 60 h, at 10 µM, hits give low values;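 also: 0% = 20 µM Hyamine control and 100% = vehicle cell control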
[6] = inhibitors of the yeast RAM network, pilot screen, dse1pr::URA3 reporter, 5-FOA selection (AID 869;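 active = inhibition over a set limit, the all-compound mean plus 3 SD, in both replicate runs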;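 also: 0% = DMSO wells with no growth and 100% = 10 µM 1-NA-PP1 with full growth; RAM network block rescues cells from 5-FOA so hits raise OD615 growth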); details: S. cerevisiae dse1pr::URA3 5-FOA growth, OD615, 2 d; at 10 µM; hits give high values; strain carries analog-sensitive mutant Cbk1 kinase
[7] = RAM signaling pathway blockade in yeast – S. cerevisiae, Pdr1DBD-CYC8 efflux-inhibited sensitized strain, primary screen (AID 1298;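 active = RAM network inhibition above 8.4% in each of two replicates, 3 SD over the compound average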;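 also: 0% = DMSO untreated cells without growth and 100% = 10 µM 1-NA-PP1 full growth; higher means more yeast growth rescued from 5-FOA killing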); details: S. cerevisiae cbk1-as DSE1-URA3 strain, 5-FOA growth OD615, 2 d; at 50 µM; hits give high values

CCN(CC)CCCNc1nc2ccccc2[nH]1
inactive: growth inhibition [1] -4% | growth inhibition [2] -5.4% | viability increase [3] -0.63% | viability [4] 99% | viability [5] 98.3% | inhibition [6] 0.52% | RAM network inhibition [7] 4.31%

COc1ccc(N2C(=O)C3CCCN3C2c2cccc(OC)c2)cc1 (stereo unspecified)
inactive: growth inhibition [1] 2.15% | growth inhibition [2] -0.935% | viability increase [3] -1.99% | viability [4] 98.9% | viability [5] 104% | inhibition [6] 1.75% | RAM network inhibition [7] -1.67%

Cc1cc(C)nc(NS(=O)(=O)c2ccc(NC(=O)c3ccc4c(c3)OCO4)cc2)n1
inactive: growth inhibition [1] -6.52% | growth inhibition [2] -0.9% | viability increase [3] 5.22% | viability [4] 100% | viability [5] 95.9% | inhibition [6] 1.28% | RAM network inhibition [7] -0.21%

O=C(Nc1ccccc1C(=O)N1CCN(Cc2ccccc2)CC1)c1ccccn1
inactive: growth inhibition [1] -4.94% | growth inhibition [2] -10.1% | viability increase [3] -2.39% | viability [4] 93.3% | viability [5] 96.2% | inhibition [6] -0.045% | RAM network inhibition [7] 6.33%

Cc1cccc(N=C(N2CCOCC2)P(=O)(N2CCOCC2)N2CCOCC2)c1
inactive: growth inhibition [1] -24.7% | growth inhibition [2] -23.4% | viability increase [3] -0.69% | viability [4] 98.1% | viability [5] 92.6% | inhibition [6] 3.29% | RAM network inhibition [7] 5.26%

CCCCC(CC)C(=O)NCCCN1CCN(CCCNC(=O)C(CC)CCCC)CC1 (stereo unspecified)
inactive: growth inhibition [1] -6.17% | growth inhibition [2] 2.97% | viability increase [3] -1.81% | viability [4] 87.3% | viability [5] 90.6% | inhibition [6] -0.16% | RAM network inhibition [7] 2.42%

Cc1cc(C)n2c(SCC(=O)Nc3ccccc3)nnc2n1
inactive: growth inhibition [1] -7.49% | growth inhibition [2] -9.43% | viability increase [3] -2.57% | viability [4] 102% | viability [5] 91.4% | inhibition [6] 1.94% | RAM network inhibition [7] -0.67%

Cn1c(SCC(=O)Nc2cc(=O)n(C)c(=O)n2C)nnc1C12CC3CC(CC(C3)C1)C2
inactive: growth inhibition [1] 2.36% | growth inhibition [2] 12.8% | viability increase [3] -4.43% | viability [4] 88.8% | viability [5] 92.7% | inhibition [6] 2.03% | RAM network inhibition [7] 3.38%

O=C(Cn1nc(C(=O)O)c2ccccc2c1=O)NCC1CCCO1 (stereo unspecified)
inactive: growth inhibition [1] -4.73% | growth inhibition [2] -13.3% | viability increase [3] -0.44% | viability [4] 103% | viability [5] 102% | inhibition [6] 1.71% | RAM network inhibition [7] 6.89%

N#CCCN1CCN(S(=O)(=O)c2ccc(S(=O)(=O)NCc3ccccc3)cc2)CC1
inactive: growth inhibition [1] -3.28% | growth inhibition [2] -15.5% | viability increase [3] 0.18% | viability [4] 96% | viability [5] 100% | inhibition [6] 1.91% | RAM network inhibition [7] 3.5%

C=CCn1cc(C(=O)NCc2cccnc2)c(=O)c2cc(S(=O)(=O)N(CC)CC)ccc21
inactive: growth inhibition [1] -7.53% | growth inhibition [2] -8.9% | viability increase [3] -3.95% | viability [4] 103% | viability [5] 97% | inhibition [6] 1.33% | RAM network inhibition [7] 0.51%

CCOC(=O)CN1CC23C=CC(O2)C(C(=O)NC2CCCCCC2)C3C1=O (stereo unspecified)
inactive: growth inhibition [1] -6.04% | growth inhibition [2] 3.45% | viability increase [3] -2.93% | viability [4] 99.3% | viability [5] 94.5% | inhibition [6] 1.36% | RAM network inhibition [7] 0.37%

COc1cccc(-c2nn(C)c3sc(C(=O)N4CCOCC4)cc23)c1
inactive: growth inhibition [1] 6.62% | growth inhibition [2] 9.91% | viability increase [3] -2.47% | viability [4] 97.5% | viability [5] 94.9% | inhibition [6] 1.45% | RAM network inhibition [7] 5.9%

CC1(C)CC(=O)C2=C(C1)Nc1ccccc1NC2c1nc2ccccc2[nH]1 (stereo unspecified)
inactive: growth inhibition [1] -10.1% | growth inhibition [2] 1.04% | viability increase [3] -3.97% | viability [4] 100% | viability [5] 95.7% | inhibition [6] 1.65% | RAM network inhibition [7] 1.45%

CCn1c(C(C)NC(=O)Cc2ccccc2)nc2ccccc21 (stereo unspecified)
inactive: growth inhibition [1] -12.2% | growth inhibition [2] -17.6% | viability increase [3] -1.21% | viability [4] 99.6% | viability [5] 96% | inhibition [6] 1.83% | RAM network inhibition [7] 4.91%

COc1ccc(-c2nc3n(n2)C(c2ccccc2Cl)C(C(N)=O)=C(C)N3)cc1 (stereo unspecified)
inactive: growth inhibition [1] -14.2% | growth inhibition [2] 0.71% | viability increase [3] -0.48% | viability [4] 96.9% | viability [5] 96.2% | inhibition [6] 1.66% | RAM network inhibition [7] -1.36%

O=C(NCCCN1CCOCC1)c1ccc(CS(=O)(=O)c2ccc(Br)cc2)o1
inactive: growth inhibition [1] -9.31% | growth inhibition [2] -11% | viability increase [3] -0.56% | viability [4] 99.8% | viability [5] 96.2% | inhibition [6] 2.23% | RAM network inhibition [7] 3.6%

CCCC(=O)Nc1ccc(N2CCCCC2)cc1
inactive: growth inhibition [1] -9.5% | growth inhibition [2] -9.51% | viability increase [3] -2.5% | viability [4] 87.2% | viability [5] 94.4% | inhibition [6] 3.02% | RAM network inhibition [7] 5.92%
